This is an account of results in ChEMBL document CHEMBL1128278, “Design, synthesis, and structure--activity relationship studies for a new imidazole series of J774 macrophage specific acyl-CoA:cholesterol acyltransferase (ACAT) inhibitors” (J Med Chem, 1995).

Test [1] can be described thus: Acyl coenzyme A:cholesterol acyltransferase inhibition in cell culture measured in murine J774 macrophages.
Test [2] addresses T1, Sterol O-acyltransferase 1 (Rattus norvegicus, UniProt O70536).
T1 sequence (O70536 whole entry): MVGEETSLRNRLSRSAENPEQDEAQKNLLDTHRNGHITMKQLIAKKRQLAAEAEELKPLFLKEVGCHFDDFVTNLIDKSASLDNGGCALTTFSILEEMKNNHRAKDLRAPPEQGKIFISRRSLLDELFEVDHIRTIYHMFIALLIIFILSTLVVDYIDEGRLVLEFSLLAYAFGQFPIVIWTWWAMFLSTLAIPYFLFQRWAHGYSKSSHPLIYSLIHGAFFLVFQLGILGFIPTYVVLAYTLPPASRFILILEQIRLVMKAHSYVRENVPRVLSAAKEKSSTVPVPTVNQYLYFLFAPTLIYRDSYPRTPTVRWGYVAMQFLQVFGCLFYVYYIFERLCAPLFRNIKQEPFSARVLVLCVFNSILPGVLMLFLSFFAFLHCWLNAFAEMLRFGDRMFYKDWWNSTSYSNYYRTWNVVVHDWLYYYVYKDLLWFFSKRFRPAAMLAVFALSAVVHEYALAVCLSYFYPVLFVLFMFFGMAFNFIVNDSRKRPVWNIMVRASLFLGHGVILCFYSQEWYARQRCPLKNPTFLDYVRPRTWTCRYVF
Kind of test: Concentration required to inhibit 50% activity of Acyl coenzyme A:cholesterol acyltransferase 1 in vitro using rat liver microsome. The class given is microsomes. Particulars: read-out: IC50. Put shortly:
(§1)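 Rat liver microsomes; ACAT activity read as [14C]cholesteryl oleate formed from [14C]oleoyl-CoA (pmol/min/mg). Inhibitors added in 5 µL DMSO. Duplicate assays with at least four inhibitor concentrations bracketing the IC50; IC50 is the concentration giving 50% inhibition of ACAT activity. Average range of replicates ±17%.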

Test [3] can be described thus: Acyl coenzyme A:cholesterol acyltransferase inhibition in cell culture measured in murine IC-21 macrophages.
Test [4] deals with T1, Sterol O-acyltransferase 1. Description: ACAT activity was determined in rat hepatic microsomes by measuring the formation of labeled cholesteryl oleate (pmol/midmg) from [14C]oleoyl-CoA. Type of test: functional, Liver. Put shortly: as §1
The subject of test [5] is J774. Description: Concentration required to inhibit 50% activity of J774 macrophage cholesterol esterification. The class given is functional, cell-based. Particulars: Mus musculus. Put shortly: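 Intact J774A.1 cells, seeded at 3 x 10^4 cells/cm2 and grown 36 h, then loaded 17 h with ac-LDL in 10% FBS-DMEM. Inhibitors in DMSO (1.0% final) for 4 h, with [14C]oleate–BSA for the last 2 h. Cholesteryl ester separated by TLC and counted (nmol/h/mg Lowry protein).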

Test [6] is described as follows: Acyl coenzyme A:cholesterol acyltransferase activity was determined in J774 macrophages by measuring the formation of labeled cholesteryl oleate (pmol/midmg) from [14C]oleoyl-CoA. The class given is functional. Put shortly: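 J774 cells grown in high-glucose DMEM with 10% FBS at 37 °C, 6% CO2, then harvested for microsome preparation. ACAT activity in these microsomes measured as in the hepatic assay, as [14C]cholesteryl oleate formed from [14C]oleoyl-CoA, with inhibitors in DMSO. IC50 taken as the concentration giving 50% inhibition.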

Each structure is given as a SMILES string.

With `CCCCCCCN(CCCCCSc1nc(-c2ccc(N(C)C)cc2)c(-c2ccc(N(C)C)cc2)[nH]1)C(=O)CC1CCCCC1`, the IC50 in test [1] stood at 16 nM; in test [2], 50 nM.
Turning to `COCCOCCN(CCCCCSc1nc(-c2ccc(OC)cc2)c(-c2ccc(OC)cc2)[nH]1)C(=O)NC(C)C`, the IC50 in test [1] turned out to be 360 nM; in test [2], 500 nM.
As to `CN(CCSc1nc(-c2ccccc2)c(-c2ccccc2)[nH]1)CCN(CCN1CCOCC1)C(=O)Nc1ccc(F)cc1F`, the IC50 is 2740 nM in test [1] and 240 nM in test [2].
For the compound `CCCCN(C)CCN(CCOCCSc1nc(-c2ccc(OC)cc2)c(-c2ccc(OC)cc2)[nH]1)C(=O)Nc1ccc(F)cc1F`, the IC50 came to 630 nM in test [3] and 1500 nM in test [2].
On to `CCCCCCCN(CCCCCSc1nc(-c2ccc(C(F)(F)F)cc2)c(-c2ccc(C(F)(F)F)cc2)[nH]1)C(=O)Nc1ccc(F)cc1F`, for which the results for the IC50 in test [1] and in test [2] were 25000 nM and 39900 nM, respectively.
On the same counts, the results for `COc1ccc(-c2nc(SCCCCCN(CCOCCO)C(=O)Nc3ccc(F)cc3F)[nH]c2-c2ccc(OC)cc2)cc1` are 840 nM and 230 nM.
Turning to `CCCCCCCN(CCCCCSc1nc(-c2ccc(N(C)C)cc2)c(-c2ccc(N(C)C)cc2)[nH]1)C(=O)NC(C)C`, the IC50 in test [4] worked out at 80 nM; in test [5], 4 nM; in test [6], 0.6 nM; in test [1], 3 nM; in test [2], 80 nM.
Turning to `CCCCOCCN(CCCCCSc1nc(-c2ccccc2)c(-c2ccccc2)[nH]1)C(=O)NC(C)C`, the results for the 50% inhibitory concentration (IC50) in test [1] and in test [2] were 840 nM and 190 nM, respectively.
Turning to `CCOCCOCCN(CCCCCSc1nc(-c2ccccc2)c(-c2ccccc2)[nH]1)C(=O)NC(C)C`, the IC50 in test [1] was 3020 nM; in test [2], 30 nM.
As to `CCCCCCCN(CCCCCSc1nc(-c2ccccc2)c(-c2ccccc2)[nH]1)C(=O)Nc1ccc(F)cc1F` [LECIMIBIDE], the IC50 in test [5] worked out at 1000 nM; in test [6], 25 nM; in test [1], 1000 nM.
